# CHOP inh: inhibitors of CHOP promoter induction, primary screen, cell-based, unfolded protein response, luciferase reporter | CHO-K1 CHOP-promoter luciferase, tunicamycin-induced, 15-18 h | inhibition, % at 10 µM | 3.8% of 220,000 active | AID 2732, 2010;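 active = compounds that reduced the stress-induced luciferase reporter signal by more than about 70% of percent inhibition, limit read from the data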;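 also: 0% = tunicamycin plus vehicle and 100% = wells without tunicamycin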
# GAA850 FXN act: FXN promoter activators, primary screen, cell-based, luciferase luminescence, HEK293 lucGAA850. HEK293 lucGAA850 FXN promoter luciferase reporter, 24 h; percent of 10 µM SAHA response. activation, % at 6 µM. 0.56% of 360,000 active. AID 540364, 2011;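 active = activation above the average of all compounds screened plus 3 SD, cutoff fixed separately per campaign, cut at about 7.5% in these data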;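 also: 0% = DMSO wells and 100% = 10 µM SAHA wells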
# UPR XBP1 act: activators of adaptive XBP1 UPR arm, primary screen, cell-based, CHO-XBP1 luciferase reporter, luminescence, uHTS | IRE1-XBP1 UPR activation; percent of tunicamycin response, DMSO as zero | activation, % at 20 µM | 0.33% of 330,000 active | AID 463104, 2010;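 active = versus positive control, 20 µM dose yields 30% or more activation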;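 also: 100% = tunicamycin at 10 µg/mL and 0% = DMSO only wells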
#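 Test system: CHO-XBP1 luciferase reporter cells | Buffer or medium: Serum-containing F12 medium, 10% FBS | Schedule: 6 h compound exposure at 37 °C, 5% CO2 | Detection: Steady-Glo luciferase glow luminescence, 10 min after reagent addition | Read-out basis: Activation, % of tunicamycin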
# CHOP UPR activ: activators of apoptotic CHOP UPR arm, primary screen, cell-based, CHO-CHOP luciferase reporter, luminescence, uHTS. UPR activation; percent of tunicamycin response over DMSO baseline. 0.34% of 330,000 active. activation, % at 10 µM;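 active = at 10 µM dose, activation of 40% or more, normalized to positive control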;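 also: 100% = tunicamycin at 10 µg/mL and 0% = DMSO alone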
#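 System: CHO-CHOP luciferase reporter cell line | Buffer or medium: F12 medium containing 10% fetal bovine serum | Doses: One dose, 10 µM in 0.5% DMSO | Times: 6 h compound exposure at 37 °C after overnight seeding | Signal: Luciferase luminescence | Read-out: % activation vs tunicamycin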
# CHOP inh conf: retest of CHOP induction inhibitors, confirmation, cell-based; shares compounds with CHOP inh; CHO-CHOP promoter luciferase reporter, tunicamycin-induced, luminescence; inhibition, % at 10 µM; 45% of 2,100 active; AID 504437, 2011;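 active = mean of three repeat readings of reporter signal inhibition above a set limit, cut at about 70% in these data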;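 also: 0% = tunicamycin plus vehicle and 100% = wells lacking tunicamycin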
# The depositor's hits bear a star; . = not tested or not shown. The entries come from a sample that favours hits as a whole.
SMILES,CHOP inh,GAA850 FXN act,UPR XBP1 act,CHOP UPR activ,CHOP inh conf
Brc1ccc(CSc2nnc(-c3ccccn3)n2Cc2ccco2)cc1,46.8,-4.6,6.5,-0.6,.
CN1C2=NCCN2C(=O)c2ccccc21,-13.2,3.5,-0.2,-1.2,.
COc1ccc(-c2nn(-c3ccccc3)cc2/C=N/NC(=O)c2ccc(Br)o2)cc1,106.5*,-3.4,-7.9,-6.2,127.2*
C[C@H]1CCCCO[C@H](CN(C)S(=O)(=O)c2cn(C)cn2)[C@@H](C)CN([C@@H](C)CO)C(=O)c2cc(NS(=O)(=O)c3ccccc3)ccc2O1,.,0.9,.,.,.
COc1ccc(OC)c2sc(NC(=O)C3=COCCO3)nc12,-9.9,3.8,1.7,0.0,.
O=[N+]([O-])c1c(NCCCO)cc(Sc2ccc(Cl)cc2)c2nonc12,110.7*,-0.2,.,.,141.0*
N.N.N.N.N.N.N.N.N.N.N.N.N.N.O.O.[Cl-].[Cl-].[Cl-].[Cl-].[Cl-].[Cl-].[Ru+4].[Ru+5].[Ru+5],-15.3,.,.,.,.
COc1ccc(CN2C(=O)C(CC(=O)NCCCN(C)C)CC(C(=O)N(C)C)=C2C)cc1 (configuration not stated),.,-0.6,.,.,.
CC(=O)OCCCNc1cc(Sc2nc3ccccc3s2)c2nonc2c1[N+](=O)[O-],109.0*,7.2,-6.5,-10.3,13.3
CNc1nc(N/N=C/c2cc3c(cc2[N+](=O)[O-])OCO3)nc(Nc2ccccc2)n1,105.8*,-6.0,7.6,2.0,24.9
Cc1ccccc1N1C(=O)CC(Sc2nnc(-c3ccccc3)o2)C1=O (configuration not stated),108.3*,-4.5,-7.7,7.3,3.5
CC(=O)Nc1cccc(-c2ccnc3c2CC(C(=O)NCCC(F)(F)F)O3)c1 (configuration not stated),.,-2.7,.,.,.
O=C(C[C@H]1C(=O)N(CCc2ccccc2)C[C@@H]1c1ccccc1)Nc1ccccc1,.,-0.3,.,.,.
Cc1cc(Cl)ccc1OCC(=O)N[C@@H](Cc1ccccc1)c1nc2ccccc2[nH]1,107.8*,2.5,8.0,-1.3,114.9*
O=C(Nc1nc(NC(=O)c2ccco2)n(-c2ccccc2)n1)c1ccccc1,106.3*,-1.2,4.9,-0.6,60.0
CCOc1ccc(/C=C2/C(=N)N3OC(C)=CC3=NC2=O)cc1OC,1.9,1.3,-2.8,-1.3,.
C[C@H]1Cn2cnc(C(=O)Nc3cccc(Cl)c3)c2C(=O)N1,.,-3.9,.,.,.
COc1cccc(CNC(=O)c2cc(S(=O)(=O)N3CCCCC3)ccc2C)c1,.,-1.3,.,.,.
COc1cc(OC)nc(-n2ncc(Br)c(Br)c2=O)n1,111.0*,-14.8,.,.,118.5*
CN(C(=O)COC(=O)/C=C/c1ccccc1)C1CCS(=O)(=O)C1 (configuration not stated),.,-1.3,.,.,.
Cc1cccc(C)c1OCC(O)Cn1c2ccccc2c2ccccc21 (configuration not stated),106.8*,-1.8,-2.5,-1.2,-47.9
CC(C)(C)n1nnnc1C(c1cccnc1)N1CCN(c2cccc(C(F)(F)F)c2)CC1 (configuration not stated),42.0,0.3,5.7,-2.1,.
CC(C)(C)c1csc(NC(=O)c2ccncc2)n1,-2.7,-0.3,-2.4,2.8,.
CC(C)Cn1c(N)c(C(=O)COC(=O)C2CCCCC2)c(=O)n(C)c1=O,99.7*,0.6,1.2,0.4,77.8*
Cn1c(CNc2ccc(Cl)cc2)nc2ccccc21,-24.9,3.2,7.2,2.9,.
SMILES,CHOP inh,GAA850 FXN act,UPR XBP1 act,CHOP UPR activ,CHOP inh conf
Nc1nc2c3ccccc3nc(Cc3ccccc3)n2n1,34.6,3.2,0.4,-1.7,.
Cc1cc(N=Nc2c(O)c3ccccc3[nH]c2=O)ccc1N=Nc1ccc(C(=O)N(C)C)cc1,104.5*,1.3,-0.2,6.0,18.1
O=C(NC(c1ccc(Cl)cc1)c1cc(Cl)c2cccnc2c1O)c1cccnc1 (configuration not stated),110.1*,-1.4,.,.,38.5
CC1(C(=O)Nc2cnc3ccccc3c2)CCN1C(=O)C/C=C/c1ccccc1 (configuration not stated),.,0.5,.,.,.
CN1CCN(S(=O)(=O)c2cc([N+](=O)[O-])ccc2N/N=C/c2ccc(Cl)cc2)CC1,66.6,1.1,7.9,4.1,.
Cc1ccc(Cl)cc1-c1cc(C(=O)NCC2CCCCC2)[nH]n1,.,1.3,.,.,.
CC(=O)c1cccc(NC(=O)C2Cc3c(-c4ccccc4Oc4ccccc4)ccnc3O2)c1 (configuration not stated),.,-3.2,.,.,.
Cc1cccc(NC(=O)CSc2nc3c([nH]c4ccccc43)c(=O)n2C)c1,78.8*,-1.6,18.3,8.5,.
Cc1cc(/C=C2\C(=O)NN(c3ccccc3)C2=O)c(C)n1-c1ccccc1O,96.4*,-1.6,2.2,5.3,14.6
COc1ccc(C)cc1N1C(=N)/C(=C2/Nc3ccccc3S2)C(c2ccccc2)C1=O (configuration not stated),98.4*,3.6,.,.,-15.3
CNc1nc(NCC2CCCCC2)c2sccc2n1,.,-0.6,.,.,.
CC(O)(c1ccc(F)c(F)c1)c1nc(-c2cc(F)cc(F)c2)cs1 (configuration not stated),.,-0.2,.,.,.
CCNc1nc(CC)nc2c1oc1ccccc12,12.4,2.1,2.0,2.2,.
CCN(CC)S(=O)(=O)c1cccc(N=Nc2sc(N)nc2C)c1,.,4.3,-3.2,2.2,.
CC1(C(=O)NS(=O)(=O)c2ccc(Br)cc2)CCN1C(=O)CCc1cccs1 (configuration not stated),.,0.8,.,.,.
Brc1ccc(CSc2nnc(Cc3c[nH]c4ccccc34)o2)cc1,103.5*,-0.1,-1.0,-1.2,12.2
C/C(CCc1ccc2c(c1)OCO2)=N\N=C(/N)SC1CC(=O)N(c2ccc(Cl)cc2)C1=O (configuration not stated),97.2*,-0.1,-3.6,-0.7,2.0
Cn1c(=O)c(NCCO)c2c3c(cccc31)C(=O)c1ccccc1-2,37.8,-0.1,-1.0,-2.8,.
COc1ccccc1/C=C/C(=O)c1ccc(Cl)cc1,61.7,2.5,1.1,5.4,.
Cc1ccc2[nH]c(=O)c(C3C(C#N)=C(N)Oc4c3ccc3cccnc43)cc2c1 (configuration not stated),97.5*,1.6,1.8,-0.4,28.0
CC1(C(=O)Nc2cccc(OC(F)(F)F)c2)Cc2c(-c3ccc4c(c3)OCO4)ccnc2O1 (configuration not stated),.,-3.4,.,.,.
COC(=O)c1ccc2c(c1)C(C)(C)C(/C=C/c1ccc(O)cc1)=[N+]2C,112.1*,-7.2,-6.7,-10.8,137.6*

# Screening data as filed in PubChem BioAssay.
